Results published in ChEMBL document CHEMBL3822380, “Simple avarone mimetics as selective agents against multidrug resistant cancer cells” (Eur J Med Chem, 2016).
In brackets after ≈: the same amount, converted by molar mass. Activity calls are given as the source filed them.

Experiments:
HaCaT [1] = experiment: Induction of apoptosis in human HaCaT cells assessed as late apoptotic/necrotic cells at 25 uM after 72 hrs by annexin-V/propidium iodide staining-based flow cytometric analysis (reference value: 0.2%); format: cell-based
NCI-H460 [2] = experiment: Induction of apoptosis in multidrug resistant human NCI-H460 cells assessed as live cells at 25 uM after 72 hrs by annexin-V/propidium iodide staining-based flow cytometric analysis (reference value: 96.4%); format: functional
NCI-H460 [3] = experiment: Cytotoxicity against human NCI-H460 cells after 72 hrs by MTT assay; format: functional, cell-based; settings: NCI-H460, 72 h
Method in brief: (§1)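 Seeding in 96-well plates at 1000 (NCI-H460), 2000 (NCI-H460/R) or 4000 (HaCaT) cells/well, treated after 24 h for 72 h. MTT at 0.4 mg/mL final, 4 h at 37 °C. Formazan dissolved in DMSO, absorbance read at 540 nm. Inhibition % = (1 − A treated/A untreated)×100. IC30 and IC50 obtained by linear regression.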

NCI-H460 [4] = experiment: Induction of apoptosis in multidrug resistant human NCI-H460 cells assessed as late apoptotic/necrotic cells at 25 uM after 72 hrs by annexin-V/propidium iodide staining-based flow cytometric analysis (reference value: 1%); format: functional
[5] = Selectivity ratio of IC30/IC50 for human HaCaT cells to IC30/IC50 for multidrug resistant human NCI-H460 cells; format: ADME, cell-based; settings: HaCaT cells versus multidrug resistant NCI-H460 cells
Method in brief: (§2)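 Fold threshold of 1.5 used to call selectivity to cancer cells, resistance, or selectivity to MDR cells.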

NCI-H460 [6] = experiment: Induction of apoptosis in human NCI-H460 cells assessed as early apoptotic cells at 25 uM after 72 hrs by annexin-V/propidium iodide staining-based flow cytometric analysis (reference value: 0.3%); format: functional
[7] = Selectivity ratio of IC30/IC50 for human HaCaT cells to IC30/IC50 for human NCI-H460 cells; format: ADME, cell-based; settings: HaCaT cells versus NCI-H460 cells; method in brief: as §2
NCI-H460 [8] = experiment: Induction of apoptosis in human NCI-H460 cells assessed as live cells at 25 uM after 72 hrs by annexin-V/propidium iodide staining-based flow cytometric analysis (reference value: 98.3%); format: functional
NCI-H460 [9] = experiment: Induction of apoptosis in multidrug resistant human NCI-H460 cells assessed as dead cells at 25 uM after 72 hrs by annexin-V/propidium iodide staining-based flow cytometric analysis (reference value: 1.5%); format: functional
HaCaT [10] = experiment: Cytotoxicity against human HaCaT cells after 72 hrs by MTT assay; format: cell-based; settings: for IC50: Homo sapiens, HaCaT; for IC30: human, hacat; method in brief: as §1
NCI-H460 [11] = experiment: Induction of superoxide anion generation in multidrug resistant human NCI-H460 cells at 25 uM after 72 hrs by DHE staining-based flow cytometric analysis relative to control; format: functional, cell-based
Method in brief: (§3)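 Seeded as for cell death (50,000 or 100,000 cells/well), treated 72 h at 25 µM, with CDDP 5 µM as control. Adherent cells trypsinized and loaded with 1 µM DHE for 30 min at 37 °C in the dark, then washed twice in PBS. Flow cytometry at ex 488/em 585 nm (FL2-H). Mean fluorescence intensity corrected for autofluorescence and compared with untreated control.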

NCI-H460 [12] = experiment: Induction of superoxide anion generation in human NCI-H460 cells at 25 uM after 72 hrs by DHE staining-based flow cytometric analysis relative to control; format: functional, cell-based; method in brief: as §3
NCI-H460 [13] = experiment: Induction of apoptosis in human NCI-H460 cells assessed as dead cells at 25 uM after 72 hrs by annexin-V/propidium iodide staining-based flow cytometric analysis (reference value: 1.2%); format: functional
NCI-H460 [14] = experiment: Induction of apoptosis in multidrug resistant human NCI-H460 cells assessed as early apoptotic cells at 25 uM after 72 hrs by annexin-V/propidium iodide staining-based flow cytometric analysis (reference value: 1.1%); format: functional
HaCaT [15] = experiment: Induction of apoptosis in human HaCaT cells assessed as dead cells at 25 uM after 72 hrs by annexin-V/propidium iodide staining-based flow cytometric analysis (reference value: 2.8%); format: cell-based
NCI-H460 [16] = experiment: Cytotoxicity against multidrug resistant human NCI-H460 cells after 72 hrs by MTT assay; format: functional, cell-based; settings: NCI-H460, 72 h; method in brief: as §1
HaCaT [17] = experiment: Induction of apoptosis in human HaCaT cells assessed as early apoptotic cells at 25 uM after 72 hrs by annexin-V/propidium iodide staining-based flow cytometric analysis (reference value: 0.2%); format: cell-based
NCI-H460 [18] = experiment: Induction of apoptosis in human NCI-H460 cells assessed as late apoptotic/necrotic cells at 25 uM after 72 hrs by annexin-V/propidium iodide staining-based flow cytometric analysis (reference value: 0.2%); format: functional
[19] = Induction of apoptosis in human HaCaT cells assessed as live cells at 25 uM after 72 hrs by annexin-V/propidium iodide staining-based flow cytometric analysis (reference value: 96.8%); format: cell-based; settings: read-out: Activity
Staphylococcus aureus = experiment: Antibacterial activity against Staphylococcus aureus ATCC 6538 by broth microdilution method; format: functional
Method in brief: (§4)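 Broth microdilution per NCCLS. Compounds dissolved in DMSO as 10 mg/mL stock, diluted in Mueller Hinton broth (bacteria) or Sabouraud dextrose broth (fungi). Amikacin served as the positive control for bacteria and nystatin for fungi.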

Micrococcus luteus [20] = experiment: Antibacterial activity against Micrococcus luteus ATCC 4698 by broth microdilution method; format: functional; settings: NCTC 2665; method in brief: as §4
Escherichia coli = experiment: Antibacterial activity against Escherichia coli ATCC 25922 by broth microdilution method; format: functional; method in brief: as §4
Clostridium sporogenes = experiment: Antibacterial activity against Clostridium sporogenes ATCC 19404 by broth microdilution method; format: functional; method in brief: as §4
NCI-H460 [21] = experiment: Selectivity ratio of IC30/IC50 for human NCI-H460 cells to IC30/IC50 for multidrug resistant human NCI-H460 cells; format: functional; method in brief: as §2
Salmonella enteritidis = experiment: Antibacterial activity against Salmonella enterica subsp. enterica serovar Enteritidis ATCC 13076 by broth microdilution method; format: functional; method in brief: as §4
Aspergillus brasiliensis = experiment: Antifungal activity against Aspergillus brasiliensis ATCC 16404 by broth microdilution method; format: functional; method in brief: as §4
Bacillus spizizenii = experiment: Antibacterial activity against Bacillus subtilis ATCC 6633 by broth microdilution method; format: functional; method in brief: as §4
Saccharomyces cerevisiae = experiment: Antifungal activity against Saccharomyces cerevisiae ATCC 9763 by broth microdilution method; format: functional; method in brief: as §4
Pseudomonas aeruginosa = experiment: Antibacterial activity against Pseudomonas aeruginosa ATCC 9027 by broth microdilution method; format: functional; method in brief: as §4
Micrococcus luteus [22] = experiment: Antibacterial activity against Micrococcus luteus ATCC 10240 by broth microdilution method; format: functional; method in brief: as §4
Candida albicans = experiment: Antifungal activity against Candida albicans ATCC 10231 by broth microdilution method; format: functional; method in brief: as §4
HaCaT [23] = experiment: Induction of superoxide anion generation in human HaCaT cells at 25 uM after 72 hrs by DHE staining-based flow cytometric analysis relative to control; format: cell-based; method in brief: as §3
NCI-H460 [24] = experiment: Induction of mitochondrial membrane potential depolarization in human NCI-H460 cells at 25 uM after 15 mins by JC1-staining-based flow cytometric analysis; format: functional, cell-based
Method in brief: (§5)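 Cells treated with 25 µM compound, with CDDP 5 µM as control. Stained with JC-1 for 15 min at 37 °C in a CO2 incubator, washed twice in assay buffer and resuspended in PBS. Flow cytometry read red aggregate (FL2-H) versus green monomer (FL1-H) fluorescence. Live cells were also imaged by fluorescence microscopy.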

HaCaT [25] = experiment: Induction of mitochondrial membrane potential depolarization in human HaCaT cells at 25 uM after 15 mins by JC1-staining-based flow cytometric analysis; format: cell-based; settings: 0.25 h; method in brief: as §5
NCI-H460 [26] = experiment: Induction of mitochondrial membrane potential depolarization in multidrug resistant human NCI-H460 cells at 25 uM after 15 mins by JC1-staining-based flow cytometric analysis; format: functional, cell-based; method in brief: as §5

| Compound | Activity (HaCaT [1]) [%] | Activity (NCI-H460 [2]) [%] | IC30 (NCI-H460 [3]) [µM] | IC50 (NCI-H460 [3]) [µM] | Activity (NCI-H460 [4]) [%] | selectivity ratio [5] | Activity (NCI-H460 [6]) [%] | selectivity ratio [7] | Activity (NCI-H460 [8]) [%] | Activity (NCI-H460 [9]) [%] | IC50 (HaCaT [10]) [µM] | IC30 (HaCaT [10]) [µM] | Activity (NCI-H460 [13]) [%] | Activity (NCI-H460 [14]) [%] | Activity (HaCaT [15]) [%] | IC30 (NCI-H460 [16]) [µM] | IC50 (NCI-H460 [16]) [µM] | Activity (HaCaT [17]) [%] | Activity (NCI-H460 [18]) [%] | viability at 72 h, 25 µM [19] [%] | further results |
| --- | --- | --- | --- | --- | --- | --- | --- | --- | --- | --- | --- | --- | --- | --- | --- | --- | --- | --- | --- | --- | --- |
| CC1=CCC[C@H]2[C@](C)(CC3=CC(=O)C=CC3=O)[C@@H](C)CC[C@]12C [AVARONE] | 10.1 | 65.8 | 36 | 84 | 22.7 | ≤ 1.5 | 3.4 | ≤ 1.5 | 74 | 8.9 | 37 | 16 | 6.3 | 2.6 | 9.1 | 10 | 24 | 2.5 | 16.3 | 78.3 | Activity (NCI-H460 [11]): Active; Activity (NCI-H460 [12]): Active |
| CC(C)(C)C1=CC(=O)C=C(NCc2ccccc2)C1=O | – | – | 5 | 14 | – | ≤ 1.5 | – | ≤ 1.5 | – | – | 21 | 12 | – | – | – | 3 | 10 | – | – | – | MIC (Staphylococcus aureus): 9 µM (≈ 2.42 µg/mL); MIC (Micrococcus luteus [20]): 4650 µM (≈ 1250 µg/mL); MIC (Escherichia coli): 9 µM (≈ 2.42 µg/mL); MIC (Clostridium sporogenes): 2320 µM (≈ 626 µg/mL); selectivity ratio (NCI-H460 [21]): <=1.5; MIC (Salmonella enteritidis): 4650 µM (≈ 1250 µg/mL); MIC (Aspergillus brasiliensis): 2320 µM (≈ 626 µg/mL); MIC (Bacillus spizizenii): 2320 µM (≈ 626 µg/mL); MIC (Saccharomyces cerevisiae): 2320 µM (≈ 626 µg/mL); MIC (Pseudomonas aeruginosa): 2320 µM (≈ 626 µg/mL); MIC (Micrococcus luteus [22]): 9 µM (≈ 2.42 µg/mL); MIC (Candida albicans): 2320 µM (≈ 626 µg/mL) |
| CC1=CCC[C@H]2[C@](C)(CC3=CC(=O)C=C(NCCc4ccccc4)C3=O)[C@@H](C)CC[C@]12C | 0.4 | 53 | 14 | 21 | 3.5 | ≤ 1.5 | 0.1 | ≤ 1.5 | 71.7 | 42.3 | 23 | 18 | 28 | 1.2 | 41.3 | 6 | 11 | 0.2 | 0.2 | 58.1 | selectivity ratio (NCI-H460 [21]): <=1.5; Activity (NCI-H460 [11]): Active; Activity (HaCaT [23]): Toxic |
| CC(C)(C)C1=CC(=O)C=CC1=O | 3.8 | 95.2 | > 100 | > 100 | 1.2 | – | 0.5 | – | 95.2 | 3.1 | 95 | 41 | 3.8 | 0.5 | 7.5 | 31 | 72 | 1.9 | 0.5 | 86.8 | Activity (NCI-H460 [24]): inactive; Activity (HaCaT [25]): Non-toxic; Activity (NCI-H460 [26]): inactive |
